# Key:
# [1] = Elimination half life in Wistar rat at 50 mg/kg, iv; assay type: ADME, organism-based; set-up: dose 50 mg/kg, route intravenous; conditions: in vivo
# How it was run: (§1)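 Compound dissolved in normal saline/water 60/40 (20 mg/mL). Rats: fasted 12 h before and first 12 h; blood sampled 5–240 min after iv, to 8 h oral, to 24 h ip; urine collected at 24 and 48 h in metabolic cages. Mice (22–25 g, fasted 12 h): portal-vein blood under ether at 0–720 min, one mouse per time point. Plasma quantified by HPLC-MS with acyclovir internal standard.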
# [2] = AUC in Wistar rat at 50 mg/kg, iv; assay type: ADME, organism-based; set-up: dose 50 mg/kg, route intravenous; conditions: plasma; how it was run: as §1
# B16-F10 [3] = experiment: Reduction in tumor colonization in C57B1 mouse bearing B16F10 cells at 50 mg/kg, ip after 21 days; assay type: functional; set-up: scale not given: the % may be the effect or the level left; conditions: route intraperitoneal
# How it was run: (§2)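 Female C57Bl mice given 50k B16F10 cells via tail vein; dosing started the same day, daily except weekends for three weeks, in PBS, ip or oral (dose-response 12.5–50 mg/kg ip). Lungs fixed at day 21 and metastatic foci counted; eight mice per group.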
# [4] = Cmax in C57B1 mouse at 150 mg/kg, po; assay type: ADME, organism-based; set-up: dose 150 mg/kg, route oral; conditions: in vivo; how it was run: as §1
# [5] = AUC in C57B1 mouse at 150 mg/kg, po; assay type: ADME, organism-based; set-up: dose 150 mg/kg, route oral; conditions: plasma; how it was run: as §1
# [6] = biological target: T1, 72 kDa type IV collagenase (Homo sapiens, UniProt P08253); experiment: Inhibition of human recombinant MMP2
# How it was run: (§3)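 Human recombinant enzymes each incubated at four concentrations with a suitable colorimetric or fluorogenic peptide substrate for 3 h. Inhibitor tested at four to six concentrations. Activity read as colorimetric or fluorescence change on a plate reader.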
# Target sequence in this assay (P08253 whole entry): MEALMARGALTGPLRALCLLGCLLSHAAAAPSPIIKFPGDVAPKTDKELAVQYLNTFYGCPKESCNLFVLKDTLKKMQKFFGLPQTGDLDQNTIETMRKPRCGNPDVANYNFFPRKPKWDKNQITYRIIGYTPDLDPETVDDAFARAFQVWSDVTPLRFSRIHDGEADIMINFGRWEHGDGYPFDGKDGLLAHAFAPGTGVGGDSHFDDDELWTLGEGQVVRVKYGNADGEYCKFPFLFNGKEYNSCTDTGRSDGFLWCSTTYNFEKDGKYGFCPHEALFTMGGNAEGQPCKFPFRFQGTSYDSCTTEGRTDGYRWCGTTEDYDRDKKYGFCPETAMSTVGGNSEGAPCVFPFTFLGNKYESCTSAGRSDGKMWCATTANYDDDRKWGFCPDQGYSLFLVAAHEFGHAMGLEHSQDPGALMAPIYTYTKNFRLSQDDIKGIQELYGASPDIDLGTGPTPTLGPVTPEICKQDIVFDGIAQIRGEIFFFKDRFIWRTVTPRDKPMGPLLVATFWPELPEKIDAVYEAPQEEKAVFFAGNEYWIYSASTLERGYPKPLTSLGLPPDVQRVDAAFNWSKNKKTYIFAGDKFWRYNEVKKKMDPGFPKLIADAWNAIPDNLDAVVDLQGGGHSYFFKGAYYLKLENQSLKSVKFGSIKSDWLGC
# [7] = biological target: Macrophage metalloelastase (Homo sapiens, UniProt P39900); experiment: Inhibition of human recombinant MMP12
# Sequence of Macrophage metalloelastase (P39900 whole entry): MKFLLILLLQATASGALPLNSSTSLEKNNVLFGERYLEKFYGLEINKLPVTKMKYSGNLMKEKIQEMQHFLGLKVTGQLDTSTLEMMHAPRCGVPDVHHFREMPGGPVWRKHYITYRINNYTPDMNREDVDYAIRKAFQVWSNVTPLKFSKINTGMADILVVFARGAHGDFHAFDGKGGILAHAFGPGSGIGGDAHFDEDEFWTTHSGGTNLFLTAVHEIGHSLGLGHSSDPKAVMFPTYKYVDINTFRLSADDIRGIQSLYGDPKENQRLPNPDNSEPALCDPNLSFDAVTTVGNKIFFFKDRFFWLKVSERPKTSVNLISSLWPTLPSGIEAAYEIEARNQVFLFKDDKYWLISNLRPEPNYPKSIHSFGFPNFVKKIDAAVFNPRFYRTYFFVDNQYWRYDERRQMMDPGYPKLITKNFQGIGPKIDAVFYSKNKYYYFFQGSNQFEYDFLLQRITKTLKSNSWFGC
# How it was run: (§4)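 Purified human recombinant enzyme tested at four different concentrations against the matching colorimetric or fluorescent peptide substrate for 3 h, with inhibitor at four to six concentrations. Activity was read as a colour or fluorescence change on a plate reader, and IC50 was calculated from these readings.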
# [8] = Elimination half life in Wistar rat at 150 mg/kg, po; assay type: ADME, organism-based; set-up: dose 150 mg/kg, route oral; conditions: in vivo; how it was run: as §1
# [9] = Volume of distribution at steady state in Wistar rat at 50 mg/kg, iv; assay type: ADME, organism-based; set-up: dose 50 mg/kg, route intravenous; conditions: in vivo, read-out: Vdss; how it was run: as §1
# Mus musculus [10] = experiment: Acute toxicity in C57B1 mouse at 50 to 500 mg/kg; assay type: organism-based; set-up: dose 50-500 mg/kg; conditions: in vivo
# How it was run: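 C57Bl mice dosed intraperitoneally daily for two weeks at 50, 250 and 500 mg/kg; monitored for toxic signs and behavioural and nutritional status.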
# [11] = Cmax in Wistar rat at 150 mg/kg, po; assay type: ADME, organism-based; set-up: dose 150 mg/kg, route oral; conditions: in vivo; how it was run: as §1
# Stromelysin-1 = Stromelysin-1 (Homo sapiens, UniProt P08254); experiment: Inhibition of human recombinant MMP3; how it was run: as §3
# Sequence of Stromelysin-1 (P08254 whole entry): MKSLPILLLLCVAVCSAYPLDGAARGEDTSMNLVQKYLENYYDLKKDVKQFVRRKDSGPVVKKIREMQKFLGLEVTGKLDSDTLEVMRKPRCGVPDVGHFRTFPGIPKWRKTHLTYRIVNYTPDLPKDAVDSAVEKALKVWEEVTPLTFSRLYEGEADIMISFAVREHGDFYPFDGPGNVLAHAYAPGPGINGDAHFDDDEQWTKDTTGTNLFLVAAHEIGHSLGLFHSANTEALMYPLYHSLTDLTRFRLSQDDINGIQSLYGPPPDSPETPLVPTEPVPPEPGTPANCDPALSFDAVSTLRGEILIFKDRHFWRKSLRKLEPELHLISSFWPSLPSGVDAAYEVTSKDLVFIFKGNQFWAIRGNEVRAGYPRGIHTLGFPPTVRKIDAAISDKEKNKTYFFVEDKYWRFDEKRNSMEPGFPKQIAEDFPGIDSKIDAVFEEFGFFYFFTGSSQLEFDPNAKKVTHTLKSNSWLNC
# [12] = Tmax in Wistar rat at 150 mg/kg, po; assay type: ADME, organism-based; set-up: dose 150 mg/kg, route oral; conditions: in vivo; how it was run: as §1
# [13] = AUC in Wistar rat at 150 mg/kg, po; assay type: ADME, organism-based; set-up: dose 150 mg/kg, route oral; conditions: plasma; how it was run: as §1
# [14] = biological target: T1, 72 kDa type IV collagenase; conditions: 100 uM
# Target sequence in this assay (P08253 110-660 limits assumed): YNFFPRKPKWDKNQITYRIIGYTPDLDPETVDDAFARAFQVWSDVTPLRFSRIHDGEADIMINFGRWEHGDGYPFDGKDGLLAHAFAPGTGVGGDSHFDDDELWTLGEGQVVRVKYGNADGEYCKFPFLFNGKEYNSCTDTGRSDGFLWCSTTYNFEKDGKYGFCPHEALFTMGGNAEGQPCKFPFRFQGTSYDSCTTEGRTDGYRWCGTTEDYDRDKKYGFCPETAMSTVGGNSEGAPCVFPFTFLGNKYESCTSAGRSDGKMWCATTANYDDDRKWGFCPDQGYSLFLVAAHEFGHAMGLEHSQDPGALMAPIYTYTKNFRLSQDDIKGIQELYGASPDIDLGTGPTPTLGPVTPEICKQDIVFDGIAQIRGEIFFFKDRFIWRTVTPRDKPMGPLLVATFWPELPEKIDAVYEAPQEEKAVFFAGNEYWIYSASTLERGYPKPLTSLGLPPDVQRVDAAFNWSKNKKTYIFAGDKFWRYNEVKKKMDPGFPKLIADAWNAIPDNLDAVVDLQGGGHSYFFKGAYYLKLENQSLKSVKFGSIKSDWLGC
# [15] = Apparent permeability in C57B1 mouse colon in using diffusion chamber; assay type: ADME, tissue-based; conditions: not told
# [16] = Clearance in Wistar rat at 50 mg/kg, iv; assay type: ADME, organism-based; set-up: dose 50 mg/kg, route intravenous; conditions: in vivo; how it was run: as §1
# Neutrophil collagenase = Neutrophil collagenase (Homo sapiens, UniProt P22894); experiment: Inhibition of human recombinant MMP8; how it was run: as §3
# Sequence of Neutrophil collagenase (P22894 whole entry, the tested form may be a part): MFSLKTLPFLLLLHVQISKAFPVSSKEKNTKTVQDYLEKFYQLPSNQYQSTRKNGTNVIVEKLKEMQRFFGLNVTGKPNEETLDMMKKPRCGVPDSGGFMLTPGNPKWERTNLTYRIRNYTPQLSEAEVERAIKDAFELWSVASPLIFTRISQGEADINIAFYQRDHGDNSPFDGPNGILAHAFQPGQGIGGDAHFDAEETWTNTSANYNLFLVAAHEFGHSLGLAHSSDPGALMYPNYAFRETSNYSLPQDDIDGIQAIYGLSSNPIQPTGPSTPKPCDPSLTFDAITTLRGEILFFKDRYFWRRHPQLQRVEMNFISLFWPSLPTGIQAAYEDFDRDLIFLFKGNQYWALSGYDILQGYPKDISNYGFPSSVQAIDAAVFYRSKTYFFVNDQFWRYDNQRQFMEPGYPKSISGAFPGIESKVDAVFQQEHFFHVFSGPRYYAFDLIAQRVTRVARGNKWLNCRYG
# [17] = Apparent permeability in Wistar rat colon in Using diffusion chamber; assay type: ADME, tissue-based; conditions: not told
# How it was run: (§5)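 Everted-free intestinal segments (jejunum, ileum, colon) from four animals mounted in Ussing chambers; compound at 600 µg/mL in mucosa buffer added to the mucosal side. Serosal samples taken at 30, 60, 90, 120, 150 min, mucosal at 0 and 150 min, with buffer replacement. Quantified by HPLC-MS; Papp reported with SD.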
# [18] = Reduction of metastasis formation in SCID mouse bearing human prostate tumor cells at 50 mg/kg, ip; assay type: functional; set-up: scale not given: the % may be the effect or the level left; conditions: route intraperitoneal
# How it was run: (§6)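 Luciferase-transfected human prostate tumour cells implanted orthotopically into the prostate of SCID mice; daily ip dosing except weekends for six weeks. Primary tumour growth and metastasis followed weekly by luciferin bioluminescence imaging with a CCD camera.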
# B16-F10 [19] = experiment: Inhibition of metastasis formation in lungs of C57B1 mouse bearing B16F10 cells at 12.5 to 50 mg/kg, ip after 21 days; assay type: functional, Lung; conditions: dose mg/kg 12.5-50; route intraperitoneal; how it was run: as §2
# [20] = Tmax in Wistar rat at 150 mg/kg, ip; assay type: ADME, organism-based; set-up: dose 150 mg/kg, route intraperitoneal; conditions: in vivo; how it was run: as §1
# Collagenase 3 = Collagenase 3 (Homo sapiens, UniProt P45452); experiment: Inhibition of human recombinant MMP13; how it was run: as §3
# [21] = Apparent permeability in Wistar rat jejunum in using diffusion chamber; assay type: ADME, tissue-based; how it was run: as §5
# [22] = AUC in Wistar rat at 150 mg/kg, ip; assay type: ADME, organism-based; set-up: dose 150 mg/kg, route intraperitoneal; conditions: plasma; how it was run: as §1
# Rattus norvegicus [23] = experiment: Time over MIC in Wistar rat at 150 mg/kg, ip; assay type: ADME, organism-based; set-up: dose 150 mg/kg, route intraperitoneal; conditions: in vivo; how it was run: as §1
# [24] = Apparent permeability in Wistar rat ileum in using diffusion chamber; assay type: ADME, tissue-based; how it was run: as §5
# Interstitial collagenase = biological target: T2, Interstitial collagenase (Homo sapiens, UniProt P03956); experiment: Inhibition of human recombinant MMP1; how it was run: as §4
# T2 sequence (P03956 whole entry): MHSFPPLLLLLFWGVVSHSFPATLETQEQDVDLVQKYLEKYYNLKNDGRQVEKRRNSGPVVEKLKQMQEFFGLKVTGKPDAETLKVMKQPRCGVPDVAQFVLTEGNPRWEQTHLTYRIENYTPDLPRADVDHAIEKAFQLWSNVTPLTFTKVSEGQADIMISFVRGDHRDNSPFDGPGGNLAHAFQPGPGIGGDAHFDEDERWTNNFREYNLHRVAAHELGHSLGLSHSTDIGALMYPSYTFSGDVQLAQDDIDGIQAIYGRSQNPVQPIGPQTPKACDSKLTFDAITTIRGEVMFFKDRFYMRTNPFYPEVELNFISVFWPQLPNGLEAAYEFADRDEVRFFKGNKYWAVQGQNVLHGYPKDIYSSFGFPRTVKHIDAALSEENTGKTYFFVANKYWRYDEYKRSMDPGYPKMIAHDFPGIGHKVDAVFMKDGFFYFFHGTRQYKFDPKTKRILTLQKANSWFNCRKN
# [25] = Cmax in Wistar rat at 150 mg/kg, ip; assay type: ADME, organism-based; set-up: dose 150 mg/kg, route intraperitoneal; conditions: in vivo; how it was run: as §1
# [26] = Bioavailability in Wistar rat at 150 mg/kg, po; assay type: ADME, organism-based; conditions: in vivo; how it was run: as §1
# Mus musculus [27] = experiment: Time over MIC in C57B1 mouse at 150 mg/kg, po; assay type: ADME, organism-based; set-up: dose 150 mg/kg, route oral; conditions: in vivo; how it was run: as §1
# [28] = biological target: Matrix metalloproteinase-9 (Homo sapiens, UniProt P14780); experiment: Inhibition of human recombinant MMP9; how it was run: as §3
# Sequence of Matrix metalloproteinase-9 (P14780 whole entry, the tested form may be a part): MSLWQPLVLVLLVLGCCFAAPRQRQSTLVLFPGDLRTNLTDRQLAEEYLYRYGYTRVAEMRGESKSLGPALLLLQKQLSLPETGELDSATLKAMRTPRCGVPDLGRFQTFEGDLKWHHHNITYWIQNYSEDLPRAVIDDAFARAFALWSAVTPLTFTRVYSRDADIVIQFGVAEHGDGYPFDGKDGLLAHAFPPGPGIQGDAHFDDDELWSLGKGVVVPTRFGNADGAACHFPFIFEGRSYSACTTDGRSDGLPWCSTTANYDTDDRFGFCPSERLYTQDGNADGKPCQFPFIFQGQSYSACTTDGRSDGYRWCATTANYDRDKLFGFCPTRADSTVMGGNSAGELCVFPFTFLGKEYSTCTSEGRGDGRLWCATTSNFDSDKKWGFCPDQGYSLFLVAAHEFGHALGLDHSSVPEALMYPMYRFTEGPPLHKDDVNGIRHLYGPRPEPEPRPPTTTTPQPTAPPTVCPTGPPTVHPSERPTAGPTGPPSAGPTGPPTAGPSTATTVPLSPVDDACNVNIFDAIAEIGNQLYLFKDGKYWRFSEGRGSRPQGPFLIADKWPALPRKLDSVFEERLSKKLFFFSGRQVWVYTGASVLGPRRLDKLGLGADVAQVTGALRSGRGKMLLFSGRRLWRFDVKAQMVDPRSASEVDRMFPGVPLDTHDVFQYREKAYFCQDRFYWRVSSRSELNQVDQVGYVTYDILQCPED
# [29] = biological target: Disintegrin and metalloproteinase domain-containing protein 17 (Homo sapiens, UniProt P78536); experiment: Inhibition of human recombinant TACE; how it was run: as §4
# Sequence of Disintegrin and metalloproteinase domain-containing protein 17 (P78536 whole entry, the tested form may be a part): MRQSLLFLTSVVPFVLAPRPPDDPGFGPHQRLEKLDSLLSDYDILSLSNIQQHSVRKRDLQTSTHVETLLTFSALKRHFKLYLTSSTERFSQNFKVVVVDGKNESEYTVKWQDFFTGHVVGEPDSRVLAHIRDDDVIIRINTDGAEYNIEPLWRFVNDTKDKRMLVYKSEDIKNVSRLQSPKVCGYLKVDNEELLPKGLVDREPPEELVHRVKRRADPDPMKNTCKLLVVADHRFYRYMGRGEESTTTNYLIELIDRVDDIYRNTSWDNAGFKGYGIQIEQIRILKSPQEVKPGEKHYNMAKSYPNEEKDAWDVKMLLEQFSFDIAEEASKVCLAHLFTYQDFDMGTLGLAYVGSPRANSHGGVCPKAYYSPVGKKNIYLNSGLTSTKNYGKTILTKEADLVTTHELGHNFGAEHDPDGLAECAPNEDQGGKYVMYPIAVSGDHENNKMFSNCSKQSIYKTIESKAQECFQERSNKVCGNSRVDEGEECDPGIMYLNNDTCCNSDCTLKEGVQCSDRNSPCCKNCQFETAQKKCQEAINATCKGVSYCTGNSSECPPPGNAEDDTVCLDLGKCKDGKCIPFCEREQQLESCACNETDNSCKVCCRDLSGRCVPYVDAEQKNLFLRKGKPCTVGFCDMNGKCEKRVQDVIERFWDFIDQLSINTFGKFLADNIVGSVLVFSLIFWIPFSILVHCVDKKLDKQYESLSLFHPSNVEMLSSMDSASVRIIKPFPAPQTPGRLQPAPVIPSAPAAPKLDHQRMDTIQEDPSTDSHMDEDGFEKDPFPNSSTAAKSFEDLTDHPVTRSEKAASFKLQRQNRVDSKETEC
# [30] = Half life in C57B1 mouse at 150 mg/kg, po; assay type: ADME, organism-based; set-up: dose 150 mg/kg, route oral; conditions: in vivo; how it was run: as §1
# [31] = Reduction of local tumor growth in SCID mouse bearing human prostate tumor cells at 50 mg/kg, ip; assay type: functional; set-up: scale not given: the % may be the effect or the level left; conditions: route intraperitoneal; how it was run: as §6
# [32] = Apparent permeability in C57B1 mouse jejunum in using diffusion chamber; assay type: ADME, tissue-based
# [33] = Bioavailability in Wistar rat at 150 mg/kg, ip; assay type: ADME, organism-based; conditions: in vivo; how it was run: as §1
# Rattus norvegicus [34] = experiment: Time over MIC in Wistar rat at 150 mg/kg, po; assay type: ADME, organism-based; set-up: dose 150 mg/kg, route oral; conditions: in vivo; how it was run: as §1
# [35] = Tmax in C57B1 mouse at 150 mg/kg, po; assay type: ADME, organism-based; set-up: dose 150 mg/kg, route oral; conditions: in vivo; how it was run: as §1
# Rattus norvegicus [36] = experiment: Time over MIC in Wistar rat at 50 mg/kg, iv; assay type: ADME, organism-based; set-up: dose 50 mg/kg, route intravenous; conditions: in vivo; how it was run: as §1
# [37] = Cmax in Wistar rat at 50 mg/kg, iv; assay type: ADME, organism-based; set-up: dose 50 mg/kg, route intravenous; conditions: in vivo; how it was run: as §1
# [38] = Elimination half life in Wistar rat at 150 mg/kg, ip; assay type: ADME, organism-based; set-up: dose 150 mg/kg, route intraperitoneal; conditions: in vivo; how it was run: as §1
# B16-F10 [39] = experiment: Reduction in tumor colonization in of C57B1 mouse bearing B16F10 cells at 50 mg/kg, po after 21 days; assay type: functional; set-up: scale not given: the % may be the effect or the level left; how it was run: as §2
compound,measurement,setting,value
N[C@H]1CCCC[C@H]1NC(=O)P(=O)(O)O (relative stereo),half-life,[1],0.313 h
same,AUC,[2],127000 ng·h/mL
same,Activity,B16-F10 [3],85%
same,Cmax,[4],0.544 µg/mL
same,AUC,[5],4500 ng·h/mL
same,IC50,[6],4 µM
same,IC50,[7],> 100 µM
same,half-life,[8],2.1 h
same,Vd,[9],0.186 L/kg
same,Activity,Mus musculus [10],Non-toxic
same,Cmax,[11],0.712 µg/mL
same,IC50,Stromelysin-1,> 100 µM
same,Tmax,[12],0.29 h
same,AUC,[13],1320 ng·h/mL
same,inhibition,[14],90%
same,Papp,[15],2.4 ×10⁻⁶ cm/s
same,clearance,[16],6.9 mL/min/kg
same,IC50,Neutrophil collagenase,> 100 µM
same,Papp,[17],9.27 ×10⁻⁶ cm/s
same,Activity,[18],90%
same,Inhibition,B16-F10 [19],50%
same,Tmax,[20],30 s
same,IC50,Collagenase 3,> 100 µM
same,Papp,[21],7.9 ×10⁻⁶ cm/s
same,AUC,[22],44600 ng·h/mL
same,T>MIC,Rattus norvegicus [23],> 24 h
same,Papp,[24],7.01 ×10⁻⁶ cm/s
same,IC50,Interstitial collagenase,> 100 µM
same,Cmax,[25],144 µg/mL
same,bioavailability,[26],0.35%
same,T>MIC,Mus musculus [27],> 12 h
same,IC50,[28],20 µM
same,IC50,[29],> 100 µM
same,half-life,[30],13.5 h
same,Activity,[31],60%
same,Papp,[32],8.3 ×10⁻⁶ cm/s
same,bioavailability,[33],11.8%
same,T>MIC,Rattus norvegicus [34],> 6 h
same,Tmax,[35],1 h
same,T>MIC,Rattus norvegicus [36],> 4 h
same,Cmax,[37],306 µg/mL
same,half-life,[38],1.8 h
same,Activity,B16-F10 [39],95%
N[C@@H]1CCCC[C@H]1NC(=O)P(=O)(O)O (relative stereo),IC50,[6],> 100 µM
same,IC50,[7],> 100 µM
same,IC50,Stromelysin-1,25 µM
same,IC50,Neutrophil collagenase,50 µM
same,IC50,Collagenase 3,55 µM
same,IC50,Interstitial collagenase,90 µM
same,IC50,[28],> 100 µM
same,IC50,[29],> 100 µM
